≈ marks a conversion by molar mass, not a printed value. Calls of active or inactive are those of the source. The rule behind the calls is not given here.
Columns and labels:
[1] = tested on: L1210; test: Tested for cytotoxicity against murine L1210 cells in vitro; weak cytotoxicity; assay type: functional, cell-based; details: Mus musculus
[2] = tested on: Vero; test: Dose to inhibit plaque formation in vero cells infected with herpes simplex virus type-1 (HSV-1,strainJLJ) was determined relative to acyclovir; value ranges from 0.1-1.0 ug/mL; assay type: functional; details: Chlorocebus sabaeus, read-out: ID50 (the source's name)
[3] = tested on: Vero; test: Dose to inhibit plaque formation in vero cells infected with herpes simplex virus type-1 (HSV-1,strainJLJ) was determined; assay type: functional; details: Chlorocebus sabaeus, read-out: ID50 (the source's name)
Procedure, shortened: (§1)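 HSV-1 plaque-reduction assay in Vero cell monolayers. After 1-h virus adsorption at 37 °C, cells were overlaid with 1% agarose in E-MEM with 2% FBS containing the compound at 0.1, 1.0 and 10 μg/mL. Neutral red staining followed 4 days at 37 °C in 5% CO2, then plaques were counted. ID50 is the concentration cutting plaque number by 50%. The experiment was run once.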

[4] = Inhibition constant was determined for the facilitated transport of [[…]]-thymidine by murine erythrocyte NBMPR-sensitive nucleoside transporter.; assay type: functional, Mus musculus
Procedure, shortened: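 Murine erythrocytes; facilitated uptake of [3H]thymidine through the NBMPR-sensitive nucleoside transporter. Extracellular [3H]thymidine sampled at various times after exposure and counted by liquid scintillation. Ki taken as the inhibition constant for this transport. Values are generally the mean of two determinations (range), with some n = 1 and the 2'-deoxyuridine reference n = 3.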

[5] = tested on: P388; test: In vivo cytotoxicity was determined against P388 mouse leukemia cells, (% treated / control) at 20 mg/kg (ip) administration; assay type: functional
Procedure, shortened: (§2)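 B6D2F1 mice, six per group, were implanted ip with 10⁶ P388 leukemia cells in 0.2 mL saline on day 0. Compound in saline/ethanol (6:1) was given ip at 20 mg/kg on days 1–5. Mice were followed until death. Mean survival time was compared with saline-treated controls and expressed as % T/C.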

[6] = species on record: Mus musculus; test: Percent survival of L1210 cells in suspension was determined after a dose of 10 ug/mL in mouse; assay type: functional
Procedure, shortened: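 L1210 suspension cultures in Fischer's medium with 10% heat-inactivated horse serum, 37 °C, 5% CO2. Compound was added from ethanol, water or ethanol/water at final 50, 10 or 1 μg/mL. Cells were counted by Coulter counter after 48 h. % survival = (T48−T0)/(C48−C0)×100 versus untreated controls, given as mean ± SD (n = 3).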

[7] = tested on: L1210; test: In vitro cytotoxicity was determined against L1210 leukemia cell from mouse.; assay type: functional; details: read-out: ED50 (the source's name)
Procedure, shortened: (§3)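 Mouse L1210 cells were grown in suspension in Fischer's medium with 10% heat-inactivated horse serum at 37 °C, 5% CO2, seeded at 10⁵ cells/mL. Compound was added from ethanol, water or ethanol/water at final 50, 25, 10, 5.0, 2.5 and 1 μg/mL. Cells were counted by Coulter counter at 48 h, in triplicate. % survival = (T48−T0)/(C48−C0)×100; ED50 is the 50% survival reduction.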

[8] = tested on: P388; test: In vivo cytotoxicity was determined against P388 mouse leukemia cells expressed as % treated/control; assay type: functional; procedure, shortened: as §2
[9] = tested on: Human alphaherpesvirus 1; test: Tested for in vitro anti-HSV-1 activity; active; assay type: functional, organism-based
[10] = tested on: L1210; test: In vitro cytotoxicity was determined against L1210 leukemia cells from mouse; assay type: functional; details: read-out: ED50 (the source's name); procedure, shortened: as §3
[11] = tested on: Vero; test: Dose to inhibit plaque formation in vero cells infected with herpes simplex virus type 1 (HSV-1,strainJLJ) was determined; assay type: functional; details: Chlorocebus sabaeus, read-out: ID50 (the source's name); procedure, shortened: as §1

| SMILES | IC50 [3] [µg/mL] | Ki [4] [µM] | Survival [6] [%] | further results |
| --- | --- | --- | --- | --- |
| O=c1[nH]c(=O)n([C@H]2C[C@H](O)[C@@H](CO)O2)cc1C(O)CBr (some centres not stated) |  |  |  | Cyotoxicity [1]: weak cytotoxicity; IC50 [2]: 1 µg/mL (≈ 2.85 µM) |
| O=c1[nH]c(=O)n([C@H]2C[C@H](O)[C@@H](CO)O2)cc1/C=C/I | < 0.1 | 25 |  |  |
| O=c1[nH]c(=O)n([C@H]2C[C@H](O)[C@@H](CO)O2)cc1C(O)CCl (some centres not stated) |  |  |  | Cyotoxicity [1]: weak cytotoxicity; IC50 [2]: 1 µg/mL (≈ 3.26 µM) |
| O=c1ccn([C@H]2C[C@H](O)[C@@H](CO)O2)c(=O)[nH]1 [DEOXYURIDINE] |  | 125 |  |  |
| COC(CBr)c1cn([C@H]2C[C@H](O)[C@@H](CO)O2)c(=O)[nH]c1=O (some centres not stated) |  |  |  | Cyotoxicity [1]: weak cytotoxicity; IC50 [2]: 1 µg/mL (≈ 2.74 µM) |
| O=c1[nH]cc(F)c(=O)[nH]1 [FLUOROURACIL] |  |  |  | T/C [5]: >135% |
| COC(CI)c1cn([C@H]2C[C@H](O)[C@@H](CO)O2)c(=O)[nH]c1=O (some centres not stated) | 0.1 (≈ 0.243 µM) | 35 | 42 | EC50 [7]: 6 µg/mL (≈ 14.6 µM); T/C [8]: 114% |
| O=c1[nH]c(=O)n(C2O[C@H](CO)[C@@H](O)[C@H]2O)cc1C(O)CI (some centres not stated) | > 100 |  | 87 |  |
| O=c1[nH]c(=O)n([C@H]2C[C@H](O)[C@@H](CO)O2)cc1/C=C/Br |  |  |  | Activity [9]: Active |
| COCC(O)c1cn([C@H]2C[C@H](O)[C@@H](CO)O2)c(=O)[nH]c1=O (some centres not stated) | > 10 | 610 | 37 | EC50 [7]: 12 µg/mL (≈ 39.7 µM); T/C [8]: 103% |
| O=c1[nH]c(=O)n([C@@H]2O[C@H](CO)[C@@H](O)[C@H]2F)cc1C(O)CI (some centres not stated) | > 100 |  | 93 |  |
| O=c1[nH]c(=O)n([C@H]2C[C@H](O)[C@@H](CO)O2)cc1C(O)CI (some centres not stated) | > 10 | 155 | 52 | EC50 [7]: 10.5 µg/mL (≈ 26.4 µM); T/C [8]: 98% |
| C=Cc1cn([C@@H]2O[C@H](CO)[C@@H](O)[C@H]2F)c(=O)[nH]c1=O | 0.1 (≈ 0.367 µM) |  | 87 |  |
| N[C@@H](Cc1ccc(N(CCCl)CCCl)cc1)C(=O)O [MELPHALAN] |  |  |  | EC50 [10]: 0.15 µg/mL (≈ 0.491 µM) |
| COC(CI)c1cn([C@@H]2O[C@H](CO)[C@@H](O)[C@H]2F)c(=O)[nH]c1=O (some centres not stated) | > 100 |  | 97 |  |
| O=c1[nH]c(=O)n(C2CC(O)C(CO)O2)cc1C(O)C(I)I (configuration not stated) | > 10 | 220 | 2 | EC50 [7]: 0.77 µg/mL (≈ 1.47 µM); T/C [8]: 112% |
| O=c1nc2c(cn1[C@H]1C[C@H](O)[C@@H](CO)O1)C(O)CO2 (some centres not stated) | > 100 | 8000 | 103 |  |
| O=c1[nH]c(=O)n([C@H]2C[C@H](O)[C@@H](CO)O2)cc1CCCl |  |  |  | Activity [9]: Active |
| COC(CI)c1cn(C2O[C@H](CO)[C@@H](O)[C@H]2O)c(=O)[nH]c1=O (some centres not stated) | > 100 |  | 108 |  |
| Nc1nc2c(ncn2COCCO)c(=O)[nH]1 [ACYCLOVIR] |  |  |  | IC50 [11]: 0.01 µg/mL (≈ 0.0444 µM) |
